Laboratory results published in ChEMBL document CHEMBL4400513, “Aurone derivatives as promising antibacterial agents against resistant Gram-positive pathogens” (Eur J Med Chem, 2019).
≈ marks a conversion by molar mass, not a printed value. Calls of active or inactive are those of the source. No cut-off for these calls is given here.

Key:
Arthrobacter gandavensis = assay: Antimicrobial activity against Arthrobacter gandavensis after 18 to 24 hrs in aerobic condition by two-fold serial dilutions method; type: functional
Summary of the method: (§1)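 Colonies grown overnight (~16 h) in Mueller-Hinton broth at 37 °C, 200 rpm, diluted 1/100 and grown to log phase (OD600 ~0.6), then diluted to ~10^5 bacteria/mL. Exposed to 0 to 500 µM in 1:2 series (0.2% DMSO final control), aerobic, 37 °C, 18–24 h. OD600 read; MIC = lowest concentration without visible growth; n = 3.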

Bacillus subtilis [1] = assay: Antimicrobial activity against Bacillus subtilis after 18 to 24 hrs in aerobic condition by two-fold serial dilutions method; type: functional; summary of the method: as §1
Clostridioides difficile [2] = assay: Antimicrobial activity against Clostridium difficile after 18 to 24 hrs in anaerobic condition by two-fold serial dilutions method; type: functional
Summary of the method: (§2)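 Precultures in BHI broth at 37 °C in an anaerobic cabinet, grown to log phase (OD600 ~0.6), then seeded at ~10^5 bacteria/mL. Two-fold dilutions from 0 to 500 µM, 0.2% DMSO final as control. Plates incubated anaerobically at 37 °C for 18–24 h, OD600 read; MIC = lowest concentration giving no visible growth; independent triplicate.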

[3] = test system: Streptococcus thermophilus; assay: Antimicrobial activity against Streptococcus thermophilus after 18 to 24 hrs in anaerobic condition by two-fold serial dilutions method; type: functional; summary of the method: as §2
Acinetobacter baumannii [4] = assay: Antimicrobial activity against Acinetobacter baumannii after 18 to 24 hrs in aerobic condition by two-fold serial dilutions method; type: functional; summary of the method: as §1
Acinetobacter baumannii [5] = assay: Antimicrobial activity against Acinetobacter baumannii MRS after 18 to 24 hrs in aerobic condition by two-fold serial dilutions method; type: functional; summary of the method: as §1
[6] = test system: Bacteroides thetaiotaomicron; assay: Antimicrobial activity against Bacteroides thetaiotaomicron after 18 to 24 hrs in anaerobic condition by two-fold serial dilutions method; type: functional; summary of the method: as §2
Escherichia coli [7] = assay: Antimicrobial activity against Escherichia coli […] K88 after 18 to 24 hrs in aerobic condition by two-fold serial dilutions method; type: functional
Summary of the method: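 Strains grown on LB at 37 °C aerobically, then in Mueller-Hinton broth overnight at 200 rpm and brought to log phase (OD600 ~0.6). About 10^5 bacteria/mL exposed to two-fold serial dilutions 0–500 µM, DMSO 0.2% final as control. Aerobic incubation at 37 °C for 18–24 h; OD600 read; MIC = lowest concentration inhibiting visible growth. n = 3.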

[8] = test system: Mycolicibacterium smegmatis; assay: Antimicrobial activity against Mycobacterium smegmatis after 18 to 24 hrs in anaerobic condition by two-fold serial dilutions method; type: functional
Aspergillus niger = assay: Antifungal activity against Aspergillus niger after 48 hrs by two-fold serial dilutions method; type: functional
Summary of the method: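 Two-fold serial dilution MIC, 0 to 500 µM, from 200 mM DMSO stocks; 0.2% DMSO final as vehicle control. Inoculum about 10^5 cells/mL. Organism maintained on potato dextrose agar and in RPMI. Plates incubated 48 h at 35 °C, then OD600 read; MIC taken as lowest concentration with no visible growth; n = 3 independent runs.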

Pseudomonas aeruginosa = assay: Bactericidal activity against Pseudomonas aeruginosa in aerobic condition; type: functional, organism-based
Summary of the method: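 MH broth; log-phase bacteria (OD600 ~0.6) diluted to ~10^5 bacteria/mL and exposed to two-fold serial dilutions (0–500 µM; 0.2% DMSO final as vehicle control) at 37 °C, aerobic, 18–24 h. MIC is the lowest concentration preventing visible growth (OD600). MBC is found by streaking 10 µL from no-growth wells onto agar; the MBC is the concentration where ≤1 colony grew. n = 3.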

Bacillus subtilis [9] = assay: Bactericidal activity against Nisin-resistant Bacillus subtilis in aerobic condition; type: functional, organism-based
Clostridioides difficile [10] = assay: Bactericidal activity against Clostridium difficile in anaerobic condition; type: functional, organism-based
Summary of the method: (§3)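 From the MIC plates, 10 µL from each well without growth was streaked onto agar suited to the organism and incubated under that organism's growth conditions. Colonies were then counted; MBC = lowest concentration allowing ≤1 colony, i.e. killing 99.9% of bacteria.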

Lactococcus lactis = assay: Bactericidal activity against Lactococcus lactis in aerobic condition; type: functional, organism-based; summary of the method: as §3
Escherichia coli [11] = assay: Bactericidal activity against Escherichia coli MRS in aerobic condition; type: functional, organism-based; summary of the method: as §3
Helicobacter pylori = assay: Bactericidal activity against Helicobacter pylori in anaerobic condition; type: functional, organism-based; summary of the method: as §3
Klebsiella pneumoniae = assay: Bactericidal activity against Klebsiella pneumoniae in aerobic condition; type: functional, organism-based; summary of the method: as §3
Klebsiella variicola = assay: Bactericidal activity against Klebsiella variicola in aerobic condition; type: functional, organism-based; summary of the method: as §3
[12] = test system: Mycolicibacterium smegmatis; assay: Bactericidal activity against Mycobacterium smegmatis in anaerobic condition; type: functional, organism-based; summary of the method: as §3
Aspergillus flavus = assay: Fungicidal activity against Aspergillus flavus; type: functional, organism-based
Summary of the method: (§4)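 Filamentous fungi grown on potato dextrose agar and tested in RPMI medium with two-fold serial dilutions (0–500 µM, 0.2% DMSO final). Plates held at room temperature for 2 to 5 days, then OD600 read; MIC taken as the lowest concentration with no visible growth. The fungicidal endpoint is ≤1 colony after streaking 10 µL of no-growth wells on agar. n = 3.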

Aspergillus ochraceus = assay: Fungicidal activity against Aspergillus ochraceus; type: functional, organism-based; summary of the method: as §4
Fusarium graminearum = assay: Fungicidal activity against Fusarium graminearum; type: functional, organism-based
Fusarium verticillioides = assay: Fungicidal activity against Fusarium verticillioides; type: functional, organism-based; summary of the method: as §4
Clostridium perfringens = assay: Induction of cell membrane permeability in Clostridium perfringens assessed as membrane integrity after 240 mins in anaerobic condition by propidium iodide staining-based assay relative to control; type: functional
Summary of the method: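 Log-phase bacteria resuspended in PBS at about 10^9/mL with propidium iodide 60 µM final, mixed 1:1 with two-fold serial dilutions of compound. Fluorescence (ex 530/em 590 nm) recorded over 240 min at 37 °C anaerobically. Normalised to CTAB 300 µM or nisin at 5× MIC (100% permeabilization); DMSO as vehicle. Triplicate.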

[13] = Therapeutic index, ratio of IC50 for human BEAS2B cells to MIC for methicillin-resistant Staphylococcus aureus; type: toxicity; conditions: read-out: TI
Summary of the method: (§5)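 IC50 measured on confluent normal human BEAS-2B or IMR-90 cells (DMEM, 10% FCS) after 48 h exposure with DMSO 0.2% as control. Resazurin read after 4 h (ex 530/em 590 nm), normalised to DMSO-treated cells. Index obtained by comparing this IC50 with the bacterial MIC.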

[14] = Therapeutic index, ratio of IC50 for human IMR90 cells to MIC for Clostridium perfringens; type: toxicity; conditions: read-out: TI; summary of the method: as §5

Row | SMILES | MIC (Arthrobacter gandavensis) [µM] | MIC (Bacillus subtilis [1]) [µM] | MIC (Clostridioides difficile [2]) [µM] | MIC [3] [µM] | MIC (Acinetobacter baumannii [4]) [µM] | MIC (Acinetobacter baumannii [5]) [µM] | MIC [6] [µM] | MIC (Escherichia coli [7]) [µM] | MIC [8] [µM] | MIC (Aspergillus niger) [µM] | Activity (Pseudomonas aeruginosa) | Activity (Bacillus subtilis [9]) | Activity (Clostridioides difficile [10]) | Activity (Lactococcus lactis) | Activity (Escherichia coli [11]) | Activity (Helicobacter pylori) | Activity (Klebsiella pneumoniae) | Activity (Klebsiella variicola) | Activity [12] | Activity (Aspergillus flavus) | other results
1 | COc1cc(/C=C2\Oc3cc(O)cc(O)c3C2=O)ccc1OCc1ccccc1 | 31.2 (≈ 12.2 µg/mL) | 7.8 (≈ 3.05 µg/mL) | 31.2 (≈ 12.2 µg/mL) | 125 (≈ 48.8 µg/mL) | > 500 | > 500 | > 500 | > 500 | > 500 | > 500 | Active | Active | Active | Active | Active | Active | Active | Active | Active | Active | Activity (Aspergillus ochraceus): Active; Activity (Fusarium graminearum): Active; Activity (Fusarium verticillioides): Active; Activity (Clostridium perfringens): 30%
2 | O=C1/C(=C/c2ccc(F)cc2)Oc2cc(O)cc(O)c21 | 15.6 (≈ 4.25 µg/mL) | 62.5 (≈ 17 µg/mL) | 62.5 (≈ 17 µg/mL) | 31.2 (≈ 8.51 µg/mL) | > 500 | > 500 | > 500 | > 500 | > 500 | > 500 | Active | Active | Active | Active | Active | Active | Active | Active | Active | Active | Activity (Aspergillus ochraceus): Active; Activity (Fusarium graminearum): Active; Activity (Fusarium verticillioides): Active; Activity (Clostridium perfringens): inactive; selectivity ratio [13]: 76
3 | O=C1/C(=C/c2ccccc2)Oc2cc(O)cc(O)c21 | 31.2 (≈ 7.95 µg/mL) | 62.5 to 125 (≈ 15.9 to 31.8 µg/mL) | 62.5 (≈ 15.9 µg/mL) | 31.2 (≈ 7.95 µg/mL) | > 500 | > 500 | > 500 | > 500 | > 500 | 62.5 (≈ 15.9 µg/mL) | Active | Active | Active | Active | Active | Active | Active | Active | Active | Active | selectivity ratio [14]: 32; Activity (Aspergillus ochraceus): Active; Activity (Fusarium graminearum): Active; Activity (Fusarium verticillioides): Active; Activity (Clostridium perfringens): inactive
